# KCNK3 block = human KCNK3 channel inhibitors, primary screen, CHO cells, FluxOR thallium flux, B-score. Potassium channel subfamily K member 3 (Homo sapiens), O14649. FluxOR fluorescence; hits give low values. B-score at 10 µM. 0.84% of 340,000 active;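 active means B-score under library mean minus 4 SD, starting fluorescence ratio at most library mean plus 5 SD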;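 further: more negative B-score means stronger inhibition of thallium flux through KCNK3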
# KCNQ1 pot = potentiators or activators of KCNQ1 channel, primary screen, cell-based, thallium flux, high-throughput; AID 2648, 2010; 0.35% of 310,000 active; CHO-K1 KCNQ1, thallium flux FluxOR fluorescence; hits give high values; B-score at 10 µM;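 active means fluorescence ratio B-score, a plate-corrected score, at least three library SD, with initial intensity B-score within 5 SD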
#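 Assay system: stable KCNQ1 CHO-K1 line; medium: assay buffer, equal DMSO in all wells; timing: 90 min dye loading and 20 min compound exposure, both at room temperature; technique: kinetic FluxOR thallium fluorescence, 10-s 1-Hz baseline, 110-s post-stimulus read; read-out basis: B score of baseline-normalized fluorescence ratio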
# KCNK9 inh = KCNK9 potassium channel inhibitors, primary screen, HEK293 cells, thallium flux | Potassium channel subfamily K member 9 (Homo sapiens), Q9NPC2 | B-score at 10 µM | 1.2% of 310,000 active | FluxOR thallium flux fluorescence; hits give low values;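 active means ratio B-score over 3 SD below the library mean, with starting fluorescence within 5 SD of its mean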;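 further: negative B-score means less thallium flux so channel inhibition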
# KCNQ1 inh = inhibitors of human KCNQ1 channel, primary screen, cell-based, thallium flux, high-throughput; Potassium voltage-gated channel subfamily KQT member 1 (Homo sapiens), P51787; CHO-K1 KCNQ1, FluxOR thallium flux fluorescence; hits give high values; B-score at 10 µM; 1.3% of 310,000 active; AID 2642, 2010;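 active means compounds whose thallium flux B-score, printed positive for inhibition, exceeds three library SD while starting fluorescence stays within three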;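 further: channel opened by potassium depolarization with thallium stimulus after 20 min compound exposure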
# hERG protect = hERG rescue from dofetilide block, primary screen, cell-based, CHO-hERG, FluxOR thallium flux, dofetilide IC70. 0.51% of 310,000 active. dofetilide IC70 present. Voltage-gated inwardly rectifying potassium channel KCNH2 (Homo sapiens), Q12809. activation (rescue from dofetilide block), less the hit threshold, % at 10 µM;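 active means activation above the mean of controls blocked by dofetilide plus 5 SD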;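 further: thallium influx through hERG after potassium depolarization seen as dye fluorescence rise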
# Kir21 inh = inhibitors of mouse Kir2.1 inward-rectifier potassium channel; AID 1672, 2009; B-score at 10 µM; 0.85% of 310,000 active; HEK293-Kir2.1, FluxOR thallium flux fluorescence; hits give low values; Inward rectifier potassium channel 2 (Mus musculus), P35561;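 active means fluorescence ratio B-score at or below minus 3 SD of library scores, with starting-brightness B-score within 2 SD, cut at about -4.2 in these data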;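 further: channel flux triggered by added potassium and thallium sulfate stimulus; B-score of peak minus minimum fluorescence over baseline after thallium stimulus; more negative B-score means stronger Kir2.1 block with less thallium influx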
# Hits are given with their value; . = inactive; / = no result given. Hits are enriched below; roughly 3.7% of the tested compounds scored in any of these assays.
SMILES,KCNK3 block,KCNQ1 pot,KCNK9 inh,KCNQ1 inh,hERG protect,Kir21 inh
O=C(COc1ccc2c3c(c(=O)oc2c1)CCC3)N[C@@H](Cc1ccccc1)C(=O)O,.,.,.,.,5.3,.
O=S(=O)(c1ccc(SCc2ccc(Br)cc2)nc1)N1CCCCC1,-10,/,/,/,/,/
O=C(CSc1ccc(-c2ccc(Br)cc2)nn1)N1CCOCC1,.,.,.,.,5.0,.
CNc1ccc(/C=C/C(=O)c2ccc3c(c2)OCCO3)cc1[N+](=O)[O-],.,.,.,10,.,.
CC(C)Oc1ccc(S(=O)(=O)N2CCOCC2)cc1NC(=O)CCCSc1ccccc1,.,/,/,/,/,/
CCCCn1nnc(NC(=S)NC(=O)c2ccc(-c3cccc(Cl)c3Cl)o2)n1,.,.,.,.,7.4,.
Cc1nc2sccn2c1-c1csc(NCc2ccccc2)n1,.,.,.,6,.,.
c1ccc(C[C@H]2CN=C(Nc3ccccc3)N2CCCC2CCCC2)cc1,.,.,.,.,.,-5.6
CCCCCCCNC(=O)C1(CC2CC(c3ccc(Cl)cc3)=NO2)CCNCC1 (centres undefined),.,.,.,.,.,-10
N#C/C(=C/c1ccc(Sc2nc3ccccc3[nH]2)o1)c1ccccc1F,.,.,.,17,.,.
COc1cccc(-n2nc(C#N)c(Cl)cc2=O)c1,.,.,.,.,.,-4.6
COc1cc(/C=C(\C#N)C(=O)NCCc2ccccc2)cc(OC)c1O,.,.,.,.,.,.
O=C(COC(=O)c1cccnc1Cl)NCc1ccco1,.,.,.,.,.,.
CN1CC=C2C(C#N)=C(N)C(C#N)(C#N)[C@H](c3ccoc3)[C@H]2C1,.,.,.,.,.,.
COc1ccc(C)cc1NS(=O)(=O)c1ccc(NS(=O)(=O)c2ccc(NC(C)=O)cc2)cc1,.,.,.,.,.,.
COc1ccc(Cc2[nH]n3c(=O)c(Cl)c(C)nc3c2-c2ccccc2)cc1,.,.,.,.,.,.
CCOc1ccccc1NC(=S)NC(=O)C1CCCCC1,.,.,.,.,.,.
O=C(NCCCN1CCOCC1)c1cccnc1SCc1ccccc1Cl,.,.,.,.,.,.
COC(=O)C1=C(C)N(Cc2ccccc2)C(=O)/C1=C\c1ccco1,.,.,.,.,.,.
Cc1ccc(SCc2ccc(C(=O)Nc3ccccc3C(=O)NC(C)C)cc2)cc1,.,.,.,.,.,.
CCOC(=O)C1=C(C)N=c2s/c(=C/c3cccc([N+](=O)[O-])c3O)c(=O)n2C1c1cc(OC)c(OC)c(OC)c1 (centres undefined),.,.,.,8,.,.
CCCCn1nc(C(=O)NC2CCCCCC2)c2ccccc2c1=O,.,/,/,/,/,/
C#Cc1ccc(CN2CCC(C(=O)Nc3ccc(Oc4ccccc4)nc3)CC2)cc1,.,.,.,6,.,.
COCCNC(=O)CN1C(=O)COc2ccc(S(=O)(=O)N3CC(C)CC(C)C3)cc21 (centres undefined),.,.,.,.,.,.
CCn1cc(SCC(=O)NC2CCCC2)c2ccccc21,.,.,.,.,.,-4.78
SMILES,KCNK3 block,KCNQ1 pot,KCNK9 inh,KCNQ1 inh,hERG protect,Kir21 inh
CC(NCC(=O)Nc1ccccc1C(=O)NC1CC1)c1ccco1 (centres undefined),.,/,/,/,/,/
CN(Cc1ccccn1)Cc1nc(Cc2ccccc2Cl)no1,.,.,.,.,.,.
COC(=O)C1=C(C)N=C2SC(C#N)=C(N)N2C1c1cccc(OC)c1 (centres undefined),.,.,.,.,.,.
CCN(CC(=O)Nc1c(F)cccc1F)C(=O)CNC(=O)c1cccc(C)c1,.,.,.,.,.,.
COc1ccc2nc(N3C(=O)/C(=C/c4ccccc4)NC3=S)sc2c1,.,62,.,.,63,.
O=c1ccc(N=Nc2ccccc2)ccc1O,.,79,.,.,49,.
COc1ccc(OCCSc2nnc(C(C)NC(=O)c3ccccc3F)n2C)cc1 (centres undefined),.,.,.,.,.,.
CCCc1[nH]n(-c2ccc([N+](=O)[O-])cc2)c(=O)c1C(C)=NCc1ccncc1,.,.,.,.,.,.
O=S(=O)(NCCCc1ccccc1)c1ccc(Cl)cc1,.,.,.,.,.,-4.82
COc1cc(C2C(C#N)=C(N)Oc3cc(O)ccc32)cc2c1OCO2 (centres undefined),.,.,.,.,.,.
CCCC[n+]1ccn(-c2nc3c([N+](=O)[O-])cccc3n2C)c1,.,.,.,.,.,.
CCOC(=O)c1ccc(NC(=S)NNC(=O)c2cc(-c3cccnc3)nc3ccccc23)cc1,.,.,.,10,.,.
COc1cccc(NC(=O)COC(=O)c2ccccc2C(=O)N2CCN(c3ccccc3)CC2)c1,.,.,.,.,.,.
O=C(NCCO)c1c(O)c2cccc3c2n(c1=O)CC3,.,.,.,.,.,.
CC(C)COC(=O)/C(C#N)=C/c1c[nH]c2ccccc12,.,.,-7.3,.,.,.
COc1ccc(-c2nnc(-c3ccc(C)cc3)o2)cc1,.,.,.,.,.,.
Cc1ccc(S(=O)(=O)NCCSCc2ccccc2)cc1,.,.,.,.,.,-5.7
Nc1ccn(Cc2ccccc2)n1,.,.,.,.,41,.
Cc1cccc(CN2CCC(C(=O)Nc3ccc(Oc4cccnc4)cc3)CC2)c1,.,.,.,.,.,-4.3
CN(C(=O)c1cc2n(n1)C(C(F)(F)F)CC(c1ccco1)N2)c1ccccc1 (centres undefined),.,.,-6.7,.,.,.
C=C1C(=O)O[C@H]2C1CC[C@@](C)(O)C13C=CC(C)(C21)C1(C3)C(=O)O[C@@H]2C3C(C)=CCC3[C@](C)(O)C[C@H](OC(C)=O)C21 (some centres undefined),.,.,.,.,5.9,.
O=C1C(Cc2ccccc2)Nc2ncnc(N3CCN(c4ccccc4)CC3)c2N1Cc1ccc(Br)cc1 (centres undefined),.,/,/,/,/,/
CCOc1ccc2[nH]c(=O)c(CN(Cc3nnnn3Cc3ccco3)C3CCCCC3)cc2c1,-9.95,.,.,.,.,.
Oc1c(Cl)cc(Cl)cc1C(C#Cc1ccccc1)N1CCOCC1 (centres undefined),.,.,-7.13,.,.,.
